According to ChEMBL document CHEMBL1156724, “Synthesis of triazole-oxazolidinones via a one-pot reaction and evaluation of their antimicrobial activity” (2008):
≈ marks a conversion by molar mass, not a printed value. Calls of active or inactive are those of the source. The rule behind the calls is not given here.

How the values were obtained:
Assay type in all cases: functional
Enterococcus faecalis [1] = assay: Antibacterial activity against Enterococcus faecalis ATCC 29212 assessed as zone of inhibition diameter at 1 mg/mL after 24 hrs by Kirby-Bauer disk diffusion assay
Summary of the method: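 Inoculum grown in Mueller–Hinton broth ~24 h at 37 °C, 180 rpm, then plated on nutrient agar. Kirby–Bauer disk method: 10 µL of 1 mg/mL solution in DMSO applied to 6 mm sterile paper disk; vancomycin (1 mg/mL in water) positive control, DMSO negative control. Plates incubated 24 h at 37 °C; inhibition zone diameter measured.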

[2] = system: Mycolicibacterium smegmatis; assay: Antibacterial activity against Mycobacterium smegmatis ATCC 14468 after 48 hrs visualized by MTT […]; settings: ATCC 14468, 48 h
Enterococcus faecalis [3] = assay: Antibacterial activity against Enterococcus faecalis ATCC 29212 after 24 hrs visualized by MTT analyzed by broth microdilution assay; settings: ATCC 29212, 24 h
Bacillus subtilis [4] = assay: Antibacterial activity against Bacillus subtilis ATCC 6633 assessed as zone of inhibition diameter at 1 mg/mL after 24 hrs by Kirby-Bauer disk diffusion assay; settings: ATCC 6633, 24 h, read-out: IZ
Summary of the method: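 Kirby–Bauer disk diffusion on nutrient agar, inoculum grown in Mueller–Hinton broth about 24 h at 37 °C, 180 rpm. 10 µL of 1 mg/mL compound in DMSO applied to 6 mm paper disks. Vancomycin (1 mg/mL in water) positive control, DMSO negative control. Plates incubated 24 h at 37 °C. Inhibition zone diameter measured.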

Bacillus subtilis [5] = assay: Antibacterial activity against Bacillus subtilis ATCC 6633 after 24 hrs visualized by MTT analyzed by broth microdilution assay; settings: ATCC 6633, 24 h
[6] = system: Mycolicibacterium smegmatis; assay: Antibacterial activity against Mycobacterium smegmatis ATCC 14468 assessed as zone of inhibition diameter at 1 mg/mL after 48 hrs by Kirby-Bauer disk diffusion assay; settings: ATCC 14468, 48 h, read-out: IZ
Summary of the method: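 Kirby–Bauer disk diffusion on Middlebrook 7H10 agar with 0.5% glycerol and OADC. Inoculum grown in 7H9 with 0.2% glycerol and ADC about 24 h at 37 °C, 180 rpm. 10 µL of 1 mg/mL compound in DMSO applied to 6 mm disks. INH (1 mg/mL in DMSO) positive control, DMSO negative control. Plates incubated 48 h at 37 °C. Inhibition zone diameter measured.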

| SMILES | Activity (Enterococcus faecalis [1]) | MIC [2] [µg/mL] | MIC (Enterococcus faecalis [3]) [µg/mL] | zone of inhibition at 1000 µg/mL (Bacillus subtilis [4]) [mm] | MIC (Bacillus subtilis [5]) [µg/mL] | zone of inhibition at 1000 µg/mL [6] [mm] | zone of inhibition at 1000 µg/mL (Enterococcus faecalis [1]; ATCC 29212, 24 h, read-out: IZ) [mm] |
| --- | --- | --- | --- | --- | --- | --- | --- |
| CC(=O)c1ccc(N2CC(Cn3cc(CCO)nn3)OC2=O)cc1 (stereo not drawn) | inactive | 16 (≈ 48.4 µM) | > 32 | 17 | > 32 | 15 | – |
| CC(=O)c1ccc(N2CC(Cn3ccnn3)OC2=O)cc1 (stereo not drawn) | inactive | 1 (≈ 3.49 µM) | 16 (≈ 55.9 µM) | 26 | 4 (≈ 14 µM) | 25 | – |
| NNC(=O)c1ccncc1 [ISONIAZID] | – | 4 (≈ 29.2 µM) | – | – | – | 17 | – |
| CN[C@H](CC(C)C)C(=O)N[C@H]1C(=O)N[C@@H](CC(N)=O)C(=O)N[C@H]2C(=O)N[C@H]3C(=O)N[C@H](C(=O)N[C@H](C(=O)O)c4cc(O)cc(O)c4-c4cc3ccc4O)[C@H](O)c3ccc(c(Cl)c3)Oc3cc2cc(c3O[C@@H]2O[C@H](CO)[C@@H](O)[C@H](O)[C@H]2O[C@H]2C[C@](C)(N)[C@H](O)[C@H](C)O2)Oc2ccc(cc2Cl)[C@H]1O [VANCOMYCIN] | – | – | 1 (≈ 0.69 µM) | 15 | 0.5 (≈ 0.345 µM) | – | 14 |
